This note sets out measurements from ChEMBL document CHEMBL6083205, “A comprehensive apoptotic assessment of niloticin in cervical cancer cells: a tirucallane-type triterpenoid from Aphanamixis polystachya (Wall.) Parker” (RSC Med Chem, 2024).

Calls of active or inactive are those of the source. The calls are words filed in the database; no cut-off is given here.

In test [1] the test system is HeLa. In words: Induction of cell cycle arrest in human HeLa cells assessed as proportion of cell accumulation at S phase at 7 uM by propidium iodide staining based flow cytometry (reference value: 15.9%). The format is functional. A general note: In flow cytometry, cells or beads pass a laser one at a time.
In test [2] the test system is HeLa. The test can be described thus: Induction of cell cycle arrest in human HeLa cells assessed as proportion of cell accumulation at G2 phase at 11 uM by propidium iodide staining based flow cytometry (reference value: 8.7%). The class given is functional.
Test [3] relates to HeLa. In words: Induction of cell cycle arrest in human HeLa cells assessed as downregulation of Cdc25 protein expression at 7 to 11 uM by western blot analysis. The format is functional, cell-based. To be noted: dose 7-11 µM. A digest of the protocol: (§1)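 Protein extracted from treated and untreated HeLa, BCA-quantified and normalised; SDS-PAGE, PVDF transfer, 5% skim milk block; primary antibodies 18 h at 4 °C, HRP secondary; chemiluminescent detection of Cdk-2, cyclin A2, cyclin B1, Cdc-25 with β-actin loading control.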
Background: Immunoblotting shows a protein as a band on a membrane.

The test system of test [4] is HeLa. The test can be described thus: Inhibition of colony formation in human HeLa cells assessed as decrease in number of colonies formed at 3 to 6 uM incubated for 9 days by crystal violet staining based microscopic analysis. The class given is functional, cell-based. To be noted: dose 3-6 µM, time 9.0 day. The essentials:
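HeLa seeded at 1 × 10^3 cells in 6-well plates; after attachment treated at 3 and 6 μM and grown 9 days at 37 °C; fixed in 70% methanol, stained with 0.3% crystal violet, PBS-washed; colonies imaged and counted by image analysis.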

Test [5] deals with HeLa. In words: Induction of cell cycle arrest in human HeLa cells assessed as downregulation of Cyclin B1 protein expression at 7 to 11 uM by western blot analysis. To be noted: dose 7-11 µM. The format is functional, cell-based. A digest of the protocol: as §1
Test [6] has as its system HeLa. In words: Induction of apoptosis in human HeLa cells assessed as fold increase in caspase-3 activation at 7 to 11 uM by fluorometric assay relative to control. To be noted: dose 7-11 µM. The format is functional. A digest of the protocol: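 HeLa seeded at 3 × 10^6 in 6-well plates, treated at 7 and 11 μM; caspase-3, -8 and -9 activity each measured by fluorometric kit per manufacturer's protocol; fluorescence read at ex 400 nm / em 505 nm; fold change versus control; mean ± SD.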

For test [7], the system named is HeLa. The test can be described thus: Induction of apoptosis in human HeLa cells assessed as proportion of early apoptotic cells at 7 uM by AnnexinV-FITC/PI staining based FACS analysis (reference value: 4.5%). The format is functional.
The subject of test [8] is HeLa. The test can be described thus: Induction of apoptosis in human HeLa cells assessed as proportion of necrotic cells at 11 uM by AnnexinV-FITC/PI staining based FACS analysis (reference value: 3.4%). The format is functional.
The test system of test [9] is HeLa. The test can be described thus: Induction of mitochondrial membrane potential depolarization in human HeLa cells assessed as decrease in JC-1 aggregate to monomer ratio at 7 to 11 uM incubated for 24 hrs by JC-1 staining based fluorescence microscopic analysis. The format is functional, cell-based. To be noted: dose 7-11 µM. A digest of the protocol:
(§2)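 HeLa treated for 24 h, then stained with JC-1 dye; red aggregate and green monomer fluorescence imaged on inverted microscope with FITC filter; aggregate-to-monomer ratio calculated relative to control; mean ± SD; scale bar 50 μm.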

Test [10] has as its system HeLa. The test can be described thus: Antimetastatic activity in human HeLa cells assessed as inhibition of cell migration at 3 to 6 uM measured after 24 to 48 hrs by scratch wound assay. The format is functional, cell-based. To be noted: dose 3-6 µM, time 24-48 hrs. A digest of the protocol: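 HeLa monolayer formed 24 h after seeding, scratched with a pipette tip and washed with PBS; treated at 3 and 6 μM, untreated cells as control; wound imaged at 0, 24 and 48 h; percentage wound closure/area measured by image analysis.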

Test [11] concerns HeLa. In words: Induction of apoptosis in human HeLa cells assessed as DNA fragmentation at 7 to 11 uM incubated for 24 hrs by ethidium bromide staining based agarose gel electrophoresis analysis. The format is functional, cell-based. Particulars: dose 7-11 µM. The essentials:
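HeLa treated at 7 and 11 μM; genomic DNA isolated by kit, quantified by nanodrop and normalised; run on 0.8% agarose at 80 V, stained with ethidium bromide; laddering imaged by gel documentation.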

The subject of test [12] is HeLa. The test can be described thus: Induction of apoptosis in human HeLa cells assessed as proportion of viable cells at 7 uM by AnnexinV-FITC/PI staining based FACS analysis (reference value: 77.7%). The format is functional.
Test [13] has as its system HeLa. The test can be described thus: Induction of cell cycle arrest in human HeLa cells assessed as downregulation of Cyclin A2 protein expression at 7 to 11 uM by western blot analysis. The class given is functional, cell-based. Particulars: dose 7-11 µM. The essentials:
as §1

The subject of test [14] is HeLa. The test can be described thus: Antimetastatic activity in human HeLa cells assessed as downregulation of Ki67 expression at 3 to 6 uM incubated for 24 hrs by DAPI staining based immunofluorescence analysis. Particulars: dose 3-6 µM. The format is functional, cell-based. The essentials: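 HeLa, 7 × 10^3 cells/well, treated at two concentrations for 24 h; fixed in 4% paraformaldehyde 15–30 min at 37 °C, permeabilised with 0.1% Triton-X 10 min, blocked in 5% BSA/PBST 1 h; Ki67 primary antibody overnight, then secondary antibody and DAPI counterstain; fluorescence microscopy imaging, fluorescence intensity quantified; mean ± SD.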

Test [15] has as its system HeLa. In words: Induction of mitochondrial membrane potential depolarization in human HeLa cells assessed as increase in JC-1 monomers by measuring increase in green fluorescence intensity at 7 to 11 uM incubated for 24 hrs by JC-1 staining based fluorescence microscopic analysis. The format is functional, cell-based. Particulars: dose 7-11 µM. The essentials:
as §2

Test [16] relates to HeLa. In words: Induction of apoptosis in human HeLa cells assessed as increase in number of cells with condensed nucleic acids at 7 to 11 uM incubated for 24 hrs by Hoechst 33342 staining based fluorescence light microscopy. The class given is functional, cell-based. Particulars: dose 7-11 µM. A digest of the protocol:
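HeLa, 7 × 10^3 cells/well, treated 24 h at 7 and 11 μM; stained with Hoechst 33342 (1 μg mL−1 in PBS); condensed nuclei imaged through DAPI filter on inverted fluorescence microscope.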

In test [17] the test system is HeLa. The test can be described thus: Induction of apoptosis in human HeLa cells assessed as cells with compromised membrane by measuring increase in red fluorescence intensity at 7 to 11 uM by acridine orange/ethidium bromide dual staining based fluorescence microscopy. The class given is functional, cell-based. To be noted: dose 7-11 µM. The essentials: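 HeLa exposed to 7 and 11 μM versus untreated control; live/dead staining either with acridine orange–ethidium bromide dual stain (fluorescence, FITC filter) or with APOPercentage dye (pink uptake, brightfield); imaged on inverted microscope.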

Test [18] deals with HeLa. The test can be described thus: Induction of cell cycle arrest in human HeLa cells assessed as proportion of cell accumulation at subG0 phase at 11 uM by propidium iodide staining based flow cytometry (reference value: 7.6%). The format is functional.
Test [19] concerns HeLa. The test can be described thus: Antiproliferative activity against human HeLa cells assessed as inhibition of cell growth incubated for 24 hrs by MTT assay. The class given is functional, cell-based. A digest of the protocol: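 Cells kept in DMEM with 10% FBS and 1% antibiotic-antimycotic at 37 °C and 5% CO2. Seeded at 8 × 10^3 cells per 100 μL and left 24 h, then exposed 24 h to 5, 10, 20, 50 or 100 μM. MTT at 0.5 mg/mL in HBSS was added for 2–4 h at 37 °C in the dark. Formazan was dissolved in DMSO, A570 was read, and IC50 was derived.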

Test [20] has as its system HeLa. The test can be described thus: Induction of apoptosis in human HeLa cells assessed as proportion of late apoptotic cells at 7 uM by AnnexinV-FITC/PI staining based FACS analysis (reference value: 14.5%). The format is functional.

The IC50 is the concentration needed to halve the response being measured. Take `C[C@@H](C[C@@H](O)[C@@H]1OC1(C)C)[C@@H]1CC[C@]2(C)C3=CC[C@H]4C(C)(C)C(=O)CC[C@]4(C)[C@H]3CC[C@@]12C`: the Activity with HeLa [1] is on record as 4.9%; in the test with HeLa [2], 6.2%; in the test on HeLa [7] it was 50.9%; with HeLa [8], 4.5%; in the test with HeLa [12], 38.3%; with HeLa [18] it was 39.5%. Further, the Activity in the test with HeLa [20] came out at 10.1%. Besides, the outcome in the test with HeLa [3], in the test with HeLa [5], with HeLa [9], in the test on HeLa [10], with HeLa [11] and in the test on HeLa [13] was Active. For the same molecule, the result in the test on HeLa [14], with HeLa [15], in the test on HeLa [16] and in the test with HeLa [17] was Active. In addition, in the test on HeLa [4], the inhibition result is “Dose-dependent-effect”. Besides, in the test with HeLa [6], the “fold change (FC)” value is 3. Also, the IC50 with HeLa [19] stood at 11.7 µM.
